Test results reported in ChEMBL document CHEMBL2176894, “Cyanobacterial peptides as a prototype for the design of potent β-secretase inhibitors and the development of selective chemical probes for other aspartic proteases” (J Med Chem, 2012).
Activity calls are given as the source filed them. The calls are words filed in the database; no cut-off is given here. Starred links: 1 amine or outer side, 2 acyl side, 3 side chain; linkers in the order of their positions; H or OH if unused. Non-standard residues stand in square brackets, D forms with d. Residues, ends and D or L forms follow the SMILES beside them. *: point of attachment. Ahppa(3S,4S) = O=C(C[C@H](O)[C@H](Cc1ccccc1)N[*:1])[*:2]; dNMeF = CN[C@H](Cc1ccccc1)C(=O)O; NMeQ = CN[C@@H](CCC(N)=O)C(=O)O; Cbz = O=C(OCc1ccccc1)*; Lac = C[C@H](O)C(=O)O

Legend:
Cathepsin E = biological target: T1, Cathepsin E (Homo sapiens, UniProt P14091); assay: Inhibition of cathepsin E by fluorescence assay
T1 sequence (P14091 whole entry): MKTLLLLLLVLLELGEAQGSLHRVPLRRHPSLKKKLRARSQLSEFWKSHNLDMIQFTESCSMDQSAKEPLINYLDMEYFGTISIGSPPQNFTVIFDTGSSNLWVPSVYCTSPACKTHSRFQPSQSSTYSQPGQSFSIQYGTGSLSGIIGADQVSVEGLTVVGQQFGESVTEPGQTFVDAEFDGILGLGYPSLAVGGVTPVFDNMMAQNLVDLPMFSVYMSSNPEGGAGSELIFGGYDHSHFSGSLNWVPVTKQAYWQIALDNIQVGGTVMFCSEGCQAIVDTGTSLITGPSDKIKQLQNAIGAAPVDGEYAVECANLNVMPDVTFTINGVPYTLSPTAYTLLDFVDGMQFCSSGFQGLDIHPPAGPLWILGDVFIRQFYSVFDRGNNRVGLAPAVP

Cathepsin D = Cathepsin D (Homo sapiens, UniProt P07339); assay: Inhibition of cathepsin D by fluorescence assay
Beta-secretase 1 [1] = biological target: T2, Beta-secretase 1 (Homo sapiens, UniProt P56817); assay: Inhibition of BACE1 by fluorescence assay
Beta-secretase 1 [2] = biological target: T2, Beta-secretase 1; conditions: H4, at 10 µM
[3] = biological target: T3, Gamma-secretase (Homo sapiens) (UniProt Q96BI3+Q9NZ42+Q8WW43+P49768+Q92542+P49810); assay: Inhibition of gamma secretase expressed in human H4 cells expressing BRI-C99 fusion protein assessed as C99 fragment accumulation fragment at 10 uM incubated for 16 hrs in by immunoblot; format: cell-based
Procedure, shortened: (§1)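 H4 cells overexpressing Bri-C99 (400000/well) were kept in Opti-MEM with 1% serum and treated 16 h with test compound (10 μM), LY411575 (100 nM) or BACE1 inhibitor IV (1 μM). Cells were lysed in TBS/1% Triton X-100 and run on a 12% bis-tris gel. Blots were probed with CT-20 antibody for furin-generated C99 and read on an infrared imager.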

H4 = assay: Inhibition of Alpha secretase expressed in human H4 cells assessed as reduction in C83 levels at 10 uM incubated for 16 hrs by immunoblot; format: cell-based
Procedure, shortened: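 H4 cells (3 × 10⁵/well) adhered 4−6 h in DMEM/10% FCS at 37 °C, then were switched to serum-free Ultraculture containing compound at 10 μM final for 16 h. Cells were lysed in NP40/deoxycholate buffer, and protein was equalized by BCA. Lysates were run on 10−20% tricine gels and immunoblotted with antibody to the APP C-terminal 20 residues (1:2000); C99 and C83 were imaged on an infrared system.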

Nucleic Acid = assay: Ratio of drug level in CF1 mouse brain to IC50 for inhibition of BACE1-mediated Abeta40/Abeta42 production in CHO 2B7 cells expressing wild type APP695; format: cell-based
Procedure, shortened: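 CF-1 mice (8 weeks, 25−35 g) received 30 mg/kg i.p. in 5% DMSO/15% Solutol HS 15/10% EtOH/65% water and were killed 3 h post-dose. Cerebellum and cortex were homogenized in acetonitrile (1:10 w:v) with internal standard and quantified by HPLC-MS (MRM, negative ion). The cellular reference was CHO 2B7 (APP695 wt): 16 h treatment, 1% DMSO, secreted Aβ40/Aβ42 sandwich ELISA.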

Beta-secretase 1 [4] = biological target: T2, Beta-secretase 1; assay: Inhibition of BACE1 expressed in CHO 2B7 cells expressing wild type APP695 assessed as reduction in Abeta40/Abeta42 levels incubated for 16 hrs by sandwich ELISA; format: cell-based
Brain = assay: Drug concentration in CF1 mouse brain at 30 mg/kg, ip measured 3 hrs post dose by HPLC-MS method relative to compound plasma concentration; format: ADME, organism-based; design: dose 30 mg/kg, route intraperitoneal
Procedure, shortened: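 CF-1 mice, 8 weeks old, 25−35 g, given 30 mg/kg i.p. in 5% DMSO/15% Solutol HS 15/10% EtOH/65% water; killed 3 h post-dose. Cerebellum and cortex homogenized in acetonitrile (1:10 w:v) containing internal standard, then re-extracted. Plasma was taken by cardiac puncture into K-EDTA. Levels were measured by HPLC-MS (MRM, negative ionization) and interpolated from a calibration curve.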

Mus musculus = assay: Reduction in […] in CF1 mouse at 30 mg/kg, ip measured 3 hrs post dose by sandwich ELISA; format: functional, organism-based; design: dose 30 mg/kg
Serum [5] = assay: Stability in mouse serum by HPLC-MS method; format: ADME, cell-free
Procedure, shortened: (§2)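 Compound (10 μL of 25 μg/mL) was incubated with 100 μL mouse serum at 37 °C for 0, 1, 2, 4, 8, 12 and 24 h. The reaction was quenched with EtOAc plus internal standard, shaken 5 min, centrifuged at 16000g, and the organic layer dried and taken up in MeOH. Parent and ester-hydrolysis acid were quantified by HPLC-MS MRM interpolation; n = 2.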

Beta-secretase 1 [6] = biological target: T2, Beta-secretase 1; assay: Inhibition of BACE1 expressed in human H4 cells assessed as reduction in CTF levels at 10 uM incubated for 16 hrs by immunoblot; format: cell-based
[7] = Drug metabolism in human H4 cells lysates assessed as ester hydrolysis mediated formation of metabolites by HPLC-MS method; format: ADME, cell-based, Lysate
Procedure, shortened: (§3)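 H4 whole-cell lysate was diluted to 1 mg/mL protein in 0.1 M phosphate buffer, pH 7.4. Parent and acid hydrolysis product were extracted with EtOAc with internal standard. Quantitation was by HPLC-MS MRM against a calibration curve; n = 2.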

Serum [8] = assay: Drug metabolism in mouse serum assessed as ester hydrolysis mediated formation of metabolites by HPLC-MS method; format: ADME, cell-free; procedure, shortened: as §2
[9] = Stability in human H4 cells lysates by HPLC-MS method; format: ADME, cell-based, Lysate; procedure, shortened: as §3
[10] = biological target: T3, Gamma-secretase (Homo sapiens); assay: Inhibition of gamma secretase expressed in human H4 cells expressing BRI-C99 fusion protein assessed as C99 fragment accumulation fragment at 100 nM incubated for 16 hrs in by immunoblot; format: cell-based; procedure, shortened: as §1
[11] = biological target: T3, Gamma-secretase (Homo sapiens); assay: Inhibition of gamma secretase expressed in human H4 cells assessed as reduction in CTF levels at 10 uM incubated for 16 hrs by immunoblot; format: cell-based
[12] = biological target: T3, Gamma-secretase (Homo sapiens); assay: Inhibition of gamma secretase expressed in human H4 cells assessed as reduction in C83 levels at 10 uM incubated for 16 hrs by immunoblot; format: cell-based

T2 sequence (P56817 whole entry): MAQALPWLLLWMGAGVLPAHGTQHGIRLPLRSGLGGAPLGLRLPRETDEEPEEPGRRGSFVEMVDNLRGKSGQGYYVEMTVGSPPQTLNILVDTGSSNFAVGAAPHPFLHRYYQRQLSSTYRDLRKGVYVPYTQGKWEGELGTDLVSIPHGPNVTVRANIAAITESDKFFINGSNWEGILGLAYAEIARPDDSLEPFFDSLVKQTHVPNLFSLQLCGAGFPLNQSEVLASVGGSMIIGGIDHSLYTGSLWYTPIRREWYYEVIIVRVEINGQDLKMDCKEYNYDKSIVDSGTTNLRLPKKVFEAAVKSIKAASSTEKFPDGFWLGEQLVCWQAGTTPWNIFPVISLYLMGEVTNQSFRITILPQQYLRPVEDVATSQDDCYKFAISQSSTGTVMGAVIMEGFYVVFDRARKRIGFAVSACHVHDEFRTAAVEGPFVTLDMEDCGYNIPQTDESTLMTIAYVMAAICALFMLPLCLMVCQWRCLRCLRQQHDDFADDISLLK
Sequence of Cathepsin D (P07339 65-162 limits assumed): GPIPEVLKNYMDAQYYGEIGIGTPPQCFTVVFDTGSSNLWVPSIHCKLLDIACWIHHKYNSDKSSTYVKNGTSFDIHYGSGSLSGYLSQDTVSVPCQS
Sequence of Cathepsin D (P07339 169-412 limits assumed): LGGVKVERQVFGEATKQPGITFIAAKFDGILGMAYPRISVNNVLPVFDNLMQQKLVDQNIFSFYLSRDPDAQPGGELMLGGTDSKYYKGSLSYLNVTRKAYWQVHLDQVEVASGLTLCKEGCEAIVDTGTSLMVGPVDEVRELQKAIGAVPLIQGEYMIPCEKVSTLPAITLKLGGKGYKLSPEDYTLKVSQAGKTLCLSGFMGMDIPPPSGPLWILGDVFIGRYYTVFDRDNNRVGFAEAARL

SMILES: COC(=O)[C@@H]1CCCN1C(=O)[C@@H](Cc1ccccc1)N(C)C(=O)[C@H](C)NC(=O)[C@H](CC(C)C)NC(=O)C[C@H](O)[C@H](Cc1ccccc1)NC(=O)[C@H](CCC(N)=O)N(C)C(=O)[C@@H](NC(=O)OC(C)(C)C)C(C)C
- IC50 (Cathepsin E): 1.92 nM
- IC50 (Cathepsin D): 0.126 nM

SMILES: CC(C)C[C@H](NC(=O)C[C@H](O)[C@H](Cc1ccccc1)NC(=O)[C@H](CCC(N)=O)N(C)C(=O)[C@@H](NC(=O)[C@H](C)O)C(C)C)C(=O)N[C@@H](C)C(=O)N(C)[C@H](Cc1ccccc1)C(=O)O (H-[Lac]V[NMeQ][Ahppa(3S,4S)]LA[dNMeF]-OH)
- IC50 (Cathepsin E): 20.8 nM
- IC50 (Beta-secretase 1 [1]): 73 nM
- IC50 (Cathepsin D): 54.1 nM
- inhibition (Beta-secretase 1 [2]): Active

SMILES: COC(=O)[C@@H]1CCCN1C(=O)[C@@H](Cc1ccccc1)N(C)C(=O)[C@H](C)NC(=O)[C@H](CC(C)C)NC(=O)C[C@H](O)[C@H](Cc1ccccc1)NC(=O)[C@H](CCC(N)=O)N(C)C(=O)[C@@H](N)C(C)C
- inhibition [3]: inactive
- IC50 (Cathepsin E): 58.2 nM
- inhibition (H4): inactive
- IC50 (Cathepsin D): 17.3 nM

SMILES: COC(=O)[C@@H]1CCCN1C(=O)[C@@H](Cc1ccccc1)N(C)C(=O)[C@H](C)NC(=O)[C@H](CC(C)C)NC(=O)C[C@H](O)[C@H](Cc1ccccc1)NC(=O)[C@H](CCC(N)=O)N(C)C(=O)[C@@H](NC(=O)[C@H](C)O)C(C)C [listing 1 of 2 here]
- IC50 (Cathepsin E): 66 nM

SMILES: COC(=O)[C@@H]1CCCN1C(=O)[C@@H](Cc1ccccc1)N(C)C(=O)[C@H](C)NC(=O)[C@H](CC(C)C)NC(=O)C[C@H](O)[C@H](Cc1ccccc1)NC(=O)c1cc(C(=O)N[C@H](C)c2ccccc2)cc(N(C)S(C)(=O)=O)c1
- Ratio (Nucleic Acid): 20
- IC50 (Beta-secretase 1 [4]): 10 nM
- Drug uptake (Brain): 5.8%
- inhibition [3]: inactive
- Activity (Mus musculus): Active
- IC50 (Cathepsin E): 36.4 nM
- inhibition (H4): inactive
- Stability (Serum [5]): Stable
- inhibition (Beta-secretase 1 [6]): Active
- Drug metabolism [7]: Active
- IC50 (Cathepsin D): 5.84 nM
- Drug metabolism (Serum [8]): Active
- Stability [9]: Stable
- inhibition (Beta-secretase 1 [2]): Active

SMILES: COc1cccc(CNC[C@@H](O)[C@H](Cc2ccccc2)NC(=O)c2cc(C(=O)N[C@H](C)c3ccccc3)cc(N(C)S(C)(=O)=O)c2)c1
- Drug uptake (Brain): 10%

SMILES: COC(=O)[C@@H]1CCCN1C(=O)[C@@H](Cc1ccccc1)N(C)C(=O)[C@@H](C)NC(=O)[C@H](CC(C)C)NC(=O)C[C@H](O)[C@H](Cc1ccccc1)NC(=O)[C@H](CCC(N)=O)N(C)C(=O)[C@@H](NC(=O)[C@H](C)O)C(C)C
- IC50 (Cathepsin E): 1450 nM

SMILES: CC(C)C[C@H](NC(=O)C[C@H](O)[C@H](Cc1ccccc1)NC(=O)[C@H](CCC(N)=O)N(C)C(=O)[C@@H](NC(=O)[C@H](C)O)C(C)C)C(=O)N[C@@H](C)C(=O)N(C)[C@H](Cc1ccccc1)C(=O)NC(C)C
- IC50 (Cathepsin E): 51.9 nM
- IC50 (Beta-secretase 1 [1]): 166 nM
- IC50 (Cathepsin D): 254 nM
- inhibition (Beta-secretase 1 [2]): Active

SMILES: COC(=O)[C@@H]1CCCN1C(=O)[C@@H](Cc1ccccc1)N(C)C(=O)[C@H](C)NC(=O)[C@H](CC(C)C)NC(=O)C[C@H](O)[C@H](Cc1ccccc1)NC(C)=O
- IC50 (Cathepsin E): 4950 nM
- IC50 (Cathepsin D): 71.7 nM

SMILES: COC(=O)[C@@H]1CCCN1C(=O)[C@@H](Cc1ccccc1)N(C)C(=O)[C@H](C)NC(=O)[C@H](CC(C)C)NC(=O)C[C@H](O)[C@H](Cc1ccccc1)NC(=O)[C@H](CCC(N)=O)N(C)C(=O)[C@@H](NC(=O)[C@H](C)O)C(C)C [listing 2 of 2 here]
- inhibition [3]: inactive

SMILES: CC(C)C[C@H](NC(=O)C[C@H](O)[C@H](Cc1ccccc1)NC(=O)[C@H](CCC(N)=O)N(C)C(=O)[C@@H](NC(=O)[C@H](C)O)C(C)C)C(=O)N[C@@H](C)C(=O)N(C)[C@H](Cc1ccccc1)C(=O)NCc1ccccc1
- IC50 (Cathepsin E): 30.4 nM
- IC50 (Beta-secretase 1 [1]): 124 nM
- IC50 (Cathepsin D): 20.9 nM
- inhibition (Beta-secretase 1 [2]): Active

SMILES: C[C@H](NC(=O)[C@@H](O)c1cc(F)cc(F)c1)C(=O)N[C@@H]1C(=O)N(C)c2ccccc2-c2ccccc21
- inhibition [10]: Active
- inhibition [11]: Active
- inhibition [12]: Active

SMILES: COC(=O)[C@@H]1CCCN1C(=O)[C@@H](Cc1ccccc1)N(C)C(=O)[C@H](C)NC(=O)[C@H](CC(C)C)NC(=O)C[C@H](O)[C@H](Cc1ccccc1)NC(=O)[C@H](CCC(N)=O)N(C)C(=O)[C@@H](NC(=O)OCc1ccccc1)C(C)C (Cbz-V[NMeQ][Ahppa(3S,4S)]LA[dNMeF]P-OMe)
- inhibition [3]: inactive
- IC50 (Cathepsin E): 0.724 nM
- IC50 (Cathepsin D): 0.0783 nM

SMILES: COC(=O)[C@@H]1CCCN1C(=O)[C@@H](Cc1ccccc1)N(C)C(=O)[C@H](C)NC(=O)[C@H](CC(C)C)NC(=O)C[C@H](O)[C@H](Cc1ccccc1)NC(=O)[C@H](CCC(N)=O)NC(C)=O
- inhibition [3]: inactive
- IC50 (Cathepsin E): 77.5 nM
- IC50 (Cathepsin D): 7.81 nM

SMILES: COC(=O)[C@@H]1CCCN1C(=O)[C@H](Cc1ccccc1)N(C)C(=O)[C@@H](C)NC(=O)[C@H](CC(C)C)NC(=O)C[C@H](O)[C@H](Cc1ccccc1)NC(=O)[C@H](CCC(N)=O)N(C)C(=O)[C@@H](NC(=O)[C@H](C)O)C(C)C
- IC50 (Cathepsin E): 1710 nM

SMILES: CC(C)C[C@@H](C=O)NC(=O)[C@H](CC(C)C)NC(=O)[C@@H](NC(=O)OCc1ccccc1)C(C)C (Cbz-Val-Leu-Leu-aldehyde)
- inhibition (Beta-secretase 1 [2]): Active

SMILES: COC(=O)[C@@H]1CCCN1C(=O)[C@@H](Cc1ccccc1)N(C)C(=O)[C@H](C)NC(=O)[C@H](CC(C)C)NC(=O)C[C@H](O)[C@H](Cc1ccccc1)NC(=O)[C@H](CCC(N)=O)N(C)C(=O)[C@@H](NC(=O)[C@H](C)O)C(C)C [TASIAMIDE B]
- IC50 (Cathepsin E): 37.5 nM

SMILES: COC(=O)[C@@H](Cc1ccccc1)N(C)C(=O)[C@H](C)NC(=O)[C@H](CC(C)C)NC(=O)C[C@H](O)[C@H](Cc1ccccc1)NC(C)=O
- IC50 (Cathepsin E): 1520 nM
- IC50 (Beta-secretase 1 [1]): > 10000 nM
- IC50 (Cathepsin D): 412 nM
